Laboratory results published in ChEMBL document CHEMBL4017546, “Small-Molecule Inhibitors of the CD40-CD40L Costimulatory Protein-Protein Interaction” (J Med Chem, 2017).
Converted amounts (≈) assume the structure as drawn. The source made the active and inactive calls. No cut-off for these calls is given here.

Columns and labels:
[1] = biological target: T1, CD40-CD40L (Homo sapiens, UniProt P25942+P29965); test: Inhibition of interaction of CD40 in human THP-1 cells with recombinant human CD40L assessed as reduction in CD40L-induced […] upregulation after 48 hrs by DAPI-staining based flow cytometric analysis; assay type: cell-based
Procedure, shortened: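 THP-1 cells serum-starved 24 h, then stimulated with rhCD154 (MegaCD40L) at 0.5 µg/mL plus graded compound in FBS-free RPMI for 48 h at 37°C, 5% CO2. Stained for HLA-DR, then DAPI just before flow cytometry. Marker quantified in live (DAPI-negative) cells.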
Target sequence in this assay (P25942 21-277 limits assumed): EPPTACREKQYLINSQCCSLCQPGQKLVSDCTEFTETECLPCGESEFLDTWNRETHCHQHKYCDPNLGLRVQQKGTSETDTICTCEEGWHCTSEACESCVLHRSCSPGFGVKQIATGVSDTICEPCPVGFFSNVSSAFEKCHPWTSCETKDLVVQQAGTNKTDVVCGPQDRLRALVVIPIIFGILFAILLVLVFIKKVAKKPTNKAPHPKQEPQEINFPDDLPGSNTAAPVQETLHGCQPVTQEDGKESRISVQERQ
Target sequence in this assay (P29965 113-261 partner limits assumed): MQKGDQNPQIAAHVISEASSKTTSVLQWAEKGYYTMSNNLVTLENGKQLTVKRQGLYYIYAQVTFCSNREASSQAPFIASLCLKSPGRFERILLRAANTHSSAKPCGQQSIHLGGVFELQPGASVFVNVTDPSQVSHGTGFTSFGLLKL

[2] = biological target: T1, CD40-CD40L; test: Inhibition of human Fc-conjugated CD40/FLAG-tagged biotinylated CD40L costimulatory protein-protein interaction incubated for 1 hr by ELISA-type assay
[3] = Inhibition of human Fc-conjugated TNF-R/FLAG-tagged biotinylated TNFalpha protein-protein interaction incubated for 1 hr by ELISA-type assay
[4] = biological target: T1, CD40-CD40L; test: Inhibition of interaction of CD40 (unknown origin) transfected in HEK Blue cells with recombinant human CD40L assessed as reduction in CD40L-induced NF-kappaB activation after 18 hrs by spectrophotometry based SEAP reporter gene assay; assay type: cell-based
[5] = tested on: THP-1; test: Cytotoxicity against human THP1 cells assessed as reduction in cell viability at 100 to 200 uM after 48 hrs by MTT assay; assay type: cell-based; conditions: thp-1, 48 h
Procedure, shortened: (§1)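 THP-1 cells grown in RPMI-1640 with 10% FBS, starved 24 h in FBS-free medium, then seeded at 50,000 cells/well with compounds diluted in the same medium. Incubated 48 h at 37°C, MTT added for a further half hour, formazan read at 490 nm. Data converted to percent inhibition; duplicate or triplicate wells, at least three independent experiments.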

[6] = biological target: T1, CD40-CD40L; test: Inhibition of interaction of CD40 in human B cells with recombinant human CD40L assessed as reduction in CD40L-induced cell proliferation after 48 hrs by BrdU incorporation-based ELISA
Procedure, shortened: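 CD19+ B cells from healthy-donor PBMC (magnetic bead selection, >90% CD19+) at 2 × 10^5 cells/mL in IMDM with 10% FBS, ITS and rhIL-4 at 0.2 µg/mL. Activated with rhCD154 (MegaCD40L) at 0.1 µg/mL plus graded compound for 48 h. BrdU then added for another 48 h; incorporation read by colorimetric ELISA.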
Target sequence in this assay (P25942 21-277 limits assumed): as the sequence (P25942 21-277 limits assumed) above
Target sequence in this assay (P29965 113-261 partner limits assumed): as the sequence (P29965 113-261 partner limits assumed) above

[7] = biological target: T1, CD40-CD40L; test: Inhibition of interaction of CD40 in promoter/enhancer region of aicda-fused Ds-Red reporter transfected human B cells with recombinant human CD40L assessed as reduction in CD40L/IL-4-induced B cell activation by measuring AID expression after 2 days by flow cytometric analysis
Procedure, shortened: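 Primary human B cells transduced by spinoculation (1.5 h, 2,500g, 32°C, polybrene 8 µg/mL) with aicda promoter/enhancer–DsRed lentivirus. Cells at 1.25 × 10^5/mL in IMDM with 10% FBS, stimulated with IL-4 and CD40L (each 0.2 µg/mL) plus graded compound for 2 days at 37°C. DsRed read by flow cytometry. Anti-CD40L mAb 33.3 nM and CpG 1 µg/mL as controls; n=3.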

[8] = biological target: MAC1-CD40L (Homo sapiens) (UniProt P05107+P11215+P29965); test: Inhibition of human Fc-conjugated Mac1/FLAG-tagged biotinylated CD40L protein-protein interaction incubated for 1 hr by ELISA-type assay
Procedure, shortened: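 Fc-conjugated Mac-1 coated overnight at 4°C at 0.4 µg/mL; blocked with PBS/Tween/BSA. FLAG-tagged CD40L at 0.2 µg/mL added with graded compound in HEPES binding buffer (pH 7.2) for 1 h. Detection with anti-FLAG HRP/TMB at 450 nm. Data converted to percent inhibition and fitted to a log inhibitor curve.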

[9] = Solubility of the compound in water; assay type: physicochemical; conditions: buffer
Procedure, shortened: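 Saturated solution in distilled water, concentration measured by C18 HPLC (60:40 water:acetonitrile, 2.0 mM ammonium acetate, UV 254 nm). Calibration standards were made from known amounts dissolved in 20% w/v aqueous HPβCD. Compounds were tested as triethylamine salts unless stated otherwise.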

[10] = species on record: Homo sapiens; test: Selectivity ratio of IC50 for human Fc-conjugated TNF-R/FLAG-tagged biotinylated TNFalpha protein-protein interaction to IC50 for human Fc-conjugated CD40/FLAG-tagged biotinylated CD40L costimulatory protein-protein interaction
Procedure, shortened: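 Cell-free plate binding: TNF-R-Fc and CD40-Fc each coated at 0.3 µg/mL. FLAG-tagged TNF-α or CD40L, each at 0.02 µg/mL, added with graded compound for 1 h in HEPES buffer, pH 7.2. Anti-FLAG HRP/TMB detection at 450 nm. IC50s come from log inhibitor fits.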

[11] = tested on: THP-1; test: Cytotoxicity against human THP1 cells assessed as reduction in cell viability at 100 uM after 48 hrs by MTT assay; assay type: cell-based; conditions: thp-1, 48 h; procedure, shortened: as §1
[12] = tested on: Salmonella typhimurium; test: Mutagenicity in Salmonella typhimurium TA100 up to 500 uM measured daily up to day 6 by Ames test; assay type: toxicity; conditions: salmonella enterica subsp. enterica serovar typhimurium
Procedure, shortened: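 Muta-Chromplate Ames format with S. typhimurium TA-100, reconstituted and grown overnight (16–18 h) at 37°C, then added to reaction mixture with compound at 0.1 to 500 μM (DMSO ≤2.5% final). Plated one plate per condition, incubated at 37°C, positive wells counted daily. Controls were background, NaN3 positive and sterility plates; significance from the manufacturer's tables.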

[13] = Elimination half life in C57BL6 mouse at 60 mg/kg, sc administered as single dose measured up to 24 hrs by HPLC analysis; assay type: ADME, organism-based; conditions: in vivo, read-out: beta t1/2 (converted)
Procedure, shortened: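 Single s.c. dose of 1.6 mg/mouse (~60 mg/kg) in 250 µL 20% w/v HPβCD to male C57BL/6 mice, 10 weeks old (n = 4). Tail blood (50 µL) drawn at 0, 0.5, 1, 2, 4, 6 and 24 h. Plasma quantified by C18 HPLC (60:40 water:acetonitrile with 2.0 mM ammonium acetate, 254 nm), calibration linear over 1 to 500 µg/mL.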

[14] = tested on: Mus musculus; test: In vivo inhibition of alloantigen-induced T cell response in sc dosed BALB/c mouse injected with DBA-2 mouse splenocytes assessed as reduction in splenocyte-mediated increase in draining popliteal lymph node cells administered as bid from 1 day before alloantigen challenge to 3 days post alloantigen challenge; assay type: functional, organism-based
Procedure, shortened: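 Female BALB/c recipients (10–12 weeks) got a footpad injection of 1 × 10^7 splenocytes from male DBA-2 donors. Compound given s.c. at 20–60 mg/kg b.i.d. from day -1 to 3 in 20% HPβCD; MR-1 anti-CD40L (20 mg/kg, days -1 and 0) as positive control. Draining popliteal nodes taken 3 days after challenge and cells counted; n = 3–4 per group, mean ± SD.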

[15] = tested on: Mus musculus; test: Toxicity in C57BL6 mouse implanted with BALB/c mouse skin graft at 30 mg/kg, sc administered daily for 2 weeks; assay type: organism-based; conditions: in vivo, 336 h
Procedure, shortened: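 C57BL/6 recipients carried full-thickness BALB/c ear skin grafts on the dorsal thorax. They received CTLA4-Ig 250 μg on days 0, 2, 4 and 6, plus compound at 30 mg/kg s.c. daily in 20% w/v HPβCD over two weeks, and were watched for signs of toxicity. 5–8 mice per group.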

[16] = biological target: T1, CD40-CD40L; test: Ratio of IC50 for human Fc-conjugated CD40/FLAG-tagged biotinylated CD40L costimulatory protein-protein interaction in presence of Triton-X 100 to IC50 for human Fc-conjugated CD40/FLAG-tagged biotinylated CD40L costimulatory protein-protein interaction in absence of Triton-X 100; assay type: protein assay
Procedure, shortened: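 CD40-Fc (0.3 µg/mL) coated, FLAG-CD40L (0.02 µg/mL) binding, 1 h, anti-FLAG HRP/TMB read at 450 nm. Run with and without the non-ionic detergent Triton X-100 at 0.01% to test for colloidal aggregation. IC50 taken from log inhibitor vs. response fits in each condition.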
Target sequence in this assay (P25942 21-277 limits assumed): as the sequence (P25942 21-277 limits assumed) above
Target sequence in this assay (P29965 113-261 partner limits assumed): as the sequence (P29965 113-261 partner limits assumed) above

MAC1-CD40L (Homo sapiens), sequence (P05107 whole entry, looked up, other chains not shown): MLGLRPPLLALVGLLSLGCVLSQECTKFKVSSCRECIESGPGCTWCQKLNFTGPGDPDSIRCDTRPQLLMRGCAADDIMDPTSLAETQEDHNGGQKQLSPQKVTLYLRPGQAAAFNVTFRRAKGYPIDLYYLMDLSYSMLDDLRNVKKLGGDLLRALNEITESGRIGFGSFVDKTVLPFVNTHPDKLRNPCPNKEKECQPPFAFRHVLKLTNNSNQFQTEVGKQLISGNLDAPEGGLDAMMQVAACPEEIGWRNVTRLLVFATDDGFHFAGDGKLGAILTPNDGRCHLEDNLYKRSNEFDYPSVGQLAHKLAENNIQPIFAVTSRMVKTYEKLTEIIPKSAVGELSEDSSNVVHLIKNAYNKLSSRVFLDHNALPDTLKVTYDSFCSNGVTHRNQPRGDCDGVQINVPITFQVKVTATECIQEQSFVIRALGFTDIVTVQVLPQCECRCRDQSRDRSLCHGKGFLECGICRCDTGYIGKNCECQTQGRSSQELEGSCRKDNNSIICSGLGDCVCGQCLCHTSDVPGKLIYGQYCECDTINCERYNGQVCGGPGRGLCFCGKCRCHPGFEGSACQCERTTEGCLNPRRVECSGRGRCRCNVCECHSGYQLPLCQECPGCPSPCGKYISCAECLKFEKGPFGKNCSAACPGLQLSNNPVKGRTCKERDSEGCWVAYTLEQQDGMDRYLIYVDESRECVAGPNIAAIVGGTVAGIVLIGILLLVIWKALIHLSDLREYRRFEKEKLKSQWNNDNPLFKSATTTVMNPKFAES
MAC1-CD40L (Homo sapiens), sequence (P29965 whole entry, looked up, other chains not shown): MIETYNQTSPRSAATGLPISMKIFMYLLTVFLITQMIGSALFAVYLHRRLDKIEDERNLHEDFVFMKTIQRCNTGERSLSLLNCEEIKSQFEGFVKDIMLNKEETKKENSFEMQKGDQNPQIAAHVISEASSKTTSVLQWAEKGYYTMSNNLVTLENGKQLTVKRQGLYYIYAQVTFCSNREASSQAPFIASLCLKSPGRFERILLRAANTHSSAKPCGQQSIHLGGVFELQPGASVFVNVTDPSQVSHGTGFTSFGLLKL

Molecule	IC50 [2]	inhibition [2]	IC50 [3]	IC50 [4]	inhibition [4]	inhibition [8]	Ratio IC50 [10]	other results
O=C(Nc1ccc(-c2ccc(C(=O)Nc3ccc(C(=O)O)c4ccccc34)cc2)cc1)c1ccc([N+](=O)[O-])cc1	0.36 µM	Dose-dependent effect	> 1000 µM	9.4 µM	Dose-dependent effect	Active		inhibition [1]: Dose-dependent effect; Activity [5]: Toxic; inhibition [6]: Dose-dependent effect; IC50 [7]: 15.9 µM; inhibition [7]: Dose-dependent effect; solubility [9]: 17 µM (≈ 9.04 µg/mL)
Nc1ccc(C(=O)Nc2ccc(-c3ccc(C(=O)Nc4cccc5cccc(S(=O)(=O)O)c45)cc3)cc2)cc1	301 µM		887 µM			Active	> 100	Activity [5]: Toxic
COC(=O)c1ccc(C(=O)Nc2ccc(-c3ccc(C(=O)Nc4cccc5cccc(S(=O)(=O)O)c45)cc3)cc2)cc1	0.17 µM	Dose-dependent effect	992 µM	17.1 µM	Dose-dependent effect	Active		inhibition [1]: Dose-dependent effect; Activity [11]: Non-Toxic; Activity [12]: Non-Toxic; inhibition [6]: Dose-dependent effect; IC50 [7]: 4.5 µM; inhibition [7]: Dose-dependent effect; half-life [13]: 2 h; inhibition [14]: Active; Activity [15]: Non-Toxic; solubility [9]: 240 µM (≈ 139 µg/mL)
H-VLQWAEKGYYTMSNN-OH	154 µM							
O=C(Nc1ccc(-c2ccc(C(=O)Nc3ccc(S(=O)(=O)O)c4ccccc34)cc2)cc1)c1ccc([N+](=O)[O-])cc1	2.33 µM	Dose-dependent effect	479 µM				> 100	
O=C(Nc1ccc(-c2ccc(C(=O)Nc3cccc4cccc(S(=O)(=O)O)c34)cc2)cc1)c1ccc([N+](=O)[O-])cc1	0.31 µM	Dose-dependent effect	> 1000 µM	10.3 µM	Dose-dependent effect	Active		inhibition [1]: Dose-dependent effect; Activity [11]: Non-Toxic; Activity [12]: Non-Toxic; inhibition [6]: Dose-dependent effect; IC50 [7]: 13.2 µM; inhibition [7]: Dose-dependent effect; solubility [9]: 7 µM (≈ 3.97 µg/mL)
CSCC[C@H](NC(=O)[C@@H](NC(=O)[C@H](Cc1ccc(O)cc1)NC(=O)[C@H](Cc1ccc(O)cc1)NC(=O)CNC(=O)[C@H](CCCCN)NC(=O)[C@H](CCCCN)NC(=O)[C@H](C)NC(=O)[C@H](Cc1c[nH]c2ccccc12)NC(=O)[C@H](CCC(N)=O)NC(=O)[C@H](CC(C)C)NC(=O)[C@@H](N)C(C)C)[C@@H](C)O)C(=O)N[C@@H](CCCCN)C(=O)N[C@@H](CO)C(=O)N[C@@H](CC(N)=O)C(=O)O		inactive						
O=C1OC2(c3ccccc31)c1cc(I)c(O)c(I)c1Oc1c2cc(I)c(O)c1I								Ratio IC50 [16]: 1.04
O=C(Nc1ccc2c(O)c(/N=N/c3ccc(/N=N\c4ccc(S(=O)(=O)O)cc4)cc3S(=O)(=O)O)c(S(=O)(=O)O)cc2c1)Nc1ccc2c(O)c(/N=N/c3ccc(/N=N\c4ccc(S(=O)(=O)O)cc4)cc3S(=O)(=O)O)c(S(=O)(=O)O)cc2c1	2.26 µM			42.7 µM	Dose-dependent effect	Active		
O=C(Nc1ccc(-c2ccc(C(=O)Nc3cccc4cccc(S(=O)(=O)O)c34)cc2)cc1)c1ccc2[nH]nnc2c1	0.99 µM	Dose-dependent effect	> 1000 µM				> 100	
O=C(Nc1ccc(C(=O)Nc2cccc3cccc(S(=O)(=O)O)c23)cc1)c1ccc([N+](=O)[O-])cc1			> 1000 µM			Active	> 100	
